Measured values from different studies.
Compare with care: the assays were run in different laboratories.
Target: Serine/threonine-protein kinase STK11 (STK11, Homo sapiens, UniProt Q15831)
Residues used in one study (Q15831 1-433): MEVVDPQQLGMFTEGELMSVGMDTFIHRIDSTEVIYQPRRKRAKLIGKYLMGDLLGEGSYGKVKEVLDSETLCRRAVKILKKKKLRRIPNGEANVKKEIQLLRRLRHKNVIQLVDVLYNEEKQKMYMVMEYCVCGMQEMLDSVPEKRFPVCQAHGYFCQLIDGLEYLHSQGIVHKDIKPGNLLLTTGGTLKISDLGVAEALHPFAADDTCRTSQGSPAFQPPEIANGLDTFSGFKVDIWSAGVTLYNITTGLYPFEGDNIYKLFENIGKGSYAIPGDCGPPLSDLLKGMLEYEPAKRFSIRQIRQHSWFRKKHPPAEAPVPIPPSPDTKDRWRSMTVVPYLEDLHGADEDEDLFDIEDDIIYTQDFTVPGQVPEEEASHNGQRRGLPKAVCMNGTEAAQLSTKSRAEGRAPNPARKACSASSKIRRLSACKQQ

CCc1ccccc1C(=O)Nc1n[nH]c2c(C)c(F)c(C3C(C#N)=C(C)N(C)C(C)=C3C#N)cc12
remaining binding (cell-free assay; competition with immobilised ligand; 1 µM): 100%

Cc1cnn2ncc(-c3ccnc(N(C)C)n3)c2c1
remaining binding (binding; 1 µM): 99%

C[C@H](c1ccc(F)cc1)N(Cc1cccc(C(=O)O)c1)C(=O)c1cnc2ccccc2c1
remaining binding (cell-free assay; competition with immobilised ligand; 1 µM): 100%

C[C@@H]1CCN(c2nccc(-c3cnn4ncccc34)n2)C1
remaining binding (binding; 1 µM): 100%

COc1ncc2cc3ccccc3nc2c1C#N
remaining binding (cell-free assay; competition with immobilised ligand; 5 µM): 99%

O=C(O)[C@@H]1[C@@H](Cn2nnc3ccccc3c2=O)CC[C@H]1C(=O)c1ccc(OCCC2CCOCC2)cc1
remaining binding (cell-free assay; competition with immobilised ligand; 1 µM): 94%

C[C@@H]1CN(c2ccc3ncc(-c4ccc5[nH]nc(C6CC6)c5c4)n3n2)C[C@H](C)O1
remaining binding (binding; competition with immobilised ligand; 50 nM): 72%

CNC(=O)[C@@H]1CC[C@@H](n2c(-c3ccc4cnccc4c3)nc3ccc(C(=O)NCc4cccc(C(N)=O)c4)cc32)C1
remaining binding (binding; competition with immobilised ligand; 1 µM): 93%

CC1CCCN1c1nccc(-c2cnn3ncccc23)n1 (stereo not shown)
remaining binding (binding; 1 µM): 100%

O=C(Nc1cccnn1)N1CCC(=Cc2cccc(Oc3ccc(C(F)(F)F)cn3)c2)CC1
remaining binding (cell-free assay; competition with immobilised ligand; 1 µM): 100%

C=CC(=O)N1CCC(C(=O)NCC(=O)N2CCN(c3nc(-c4cnc(N)nc4C(F)F)nc(N4CCOCC4)n3)CC2)CC1
remaining binding (binding; competition with immobilised ligand; 1 µM): 100%

O=C(c1ccc(Nc2ncc(Cl)c(-c3cc4ccccc4s3)n2)cc1)N1CCC(N2CCCC2)CC1
remaining binding (binding; competition with immobilised ligand; 1 µM): 1.6%

O=C(Nc1c[nH]nc1C(=O)NC1CCNCC1)c1cc(F)cc(F)c1
remaining binding (binding; competition with immobilised ligand; 1 µM): 78%

O=C(NC[C@@H]1[C@H]2CN(C(=O)OCc3cc(C(F)(F)F)cc(C(F)(F)F)c3)C[C@@H]12)c1ccc2[nH]nnc2c1
remaining binding (cell-free assay; competition with immobilised ligand; 1 µM): 100%

CN(C)c1nccc(-c2cnc3ncccn23)n1
remaining binding (binding; 1 µM): 100%

O=C(c1ccc(Nc2nccc(-c3cc4ccccc4s3)n2)cc1)N1CCC(N2CCCC2)CC1
remaining binding (binding; competition with immobilised ligand; 1 µM): 4.3%
